Assay: Toxicity liver stage against HepG2, at 10uM
Assay type: cell-based
Set-up: test concentration 10 uM, cell line HepG2-A16-CD81EGFP
Details: human, HepG2-A16-CD81EGFP cells; read-out: INHIBITION
Method in brief: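 Uninfected HepG2-A16-CD81EGFP cells, 3 × 10^3 per well, 1536-well, plated on prespotted compound at 10 μM final, parasite-free screening media added to match infected plates; puromycin 10 μM positive, DMSO 0.5% negative; run in parallel with 48 h PbLuc assay at 37 °C, 5% CO2; viability by CellTiter-Glo luminescence, normalized to controls.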

Row | SMILES | cytotoxicity at 10 µM [%]
1 | Cc1cccc(C)c1OC1CN(Cc2cnc(N3CCCC3)nc2)C1 | 1.35
2 | CCn1c(CC2CCNCC2)nn(Cc2ccc(C(=O)NC)o2)c1=O | 9.17
3 | CC(C)(C)SCCN1CC(=O)N2CC[C@@H](O)C[C@H]2C1=O | 4.01
4 | CC1=Nc2c(c(=O)[nH]n2C(C)C)C(c2cccc(OC(F)F)c2)S1 (stereo not given) | 8.13
5 | N#Cc1csc(CNCCOc2ccc(Cl)cn2)c1 | -5.59
6 | COCC(=O)NCCn1nc(-c2cc(C)oc2C)ccc1=O | -1.74
7 | Cc1ccnc(N2CCCC(c3nccn3C(C)C)C2)n1 (stereo not given) | -9.63
8 | FC(F)(F)c1ccnc(N2CCC(c3nccn3CC3CC3)CC2)n1 | 3.03
9 | CC(C)N(C)S(=O)(=O)c1ccc2c(c1)CCN(C(=O)c1cscn1)C2 | 8.48
10 | O=C(CC1CCCC1)N1C[C@@H]2CN(Cc3ccoc3)CCO[C@@H]2C1 | -79.3
11 | CN1CCC(Cc2noc(-c3cn(Cc4ccc(F)cc4)nn3)n2)CC1 | -4.18
12 | CCc1nc(NS(=O)(=O)c2ccc(F)cc2Cl)no1 | 0.528
13 | CC(C)CN1C[C@H]2CCN(c3ncccn3)CC[C@H]2S1(=O)=O | -11.2
14 | CC1CN(C(=O)c2cc[nH]c(=O)c2)c2ccccc21 (stereo not given) | 1.5
15 | COc1c(C)cnc(CN2CCOC(Cn3nc(C)cc3C)C2)c1C (stereo not given) | 3.66
16 | COc1cc(N2CCC3(CC(=O)N(Cc4csc(C)n4)C3)C2)ncn1 (stereo not given) | -104
17 | CC[C@H](C)[C@H](N)C(=O)N1CC(=O)c2sc(Nc3ccc(F)cc3)nc2C1 | -1.44
18 | CCC(C(=O)N(C)CCC1=CCN(C)CC1)c1ccccc1 (stereo not given) | -10.9
19 | O=C(NCC1CCCCC1)N1C[C@@H]2C[C@@H]1CN2 | -7.78
20 | CCc1c(C)nc(N)nc1NCCSCc1[nH]cnc1C | 4.5
21 | CCn1ncc2c1CCCC2NCc1cc(OC)cc(OC)c1 (stereo not given) | 3.24
22 | Cn1cc(C2CC(=O)NC23CCN(c2ncc(F)cn2)CC3)cn1 (stereo not given) | -5.39

Row | SMILES | cytotoxicity at 10 µM [%]
23 | COc1c(CNCCNC(=O)c2cccs2)c(C)nn1C | -0.373
24 | O=C1CCC2(CCOC2)CN1Cc1nc2ccc(Cl)cc2[nH]1 (stereo not given) | 1.9
25 | Cc1nc(-c2cc(C(=O)NCC(C)(C)CO)c3ccccn23)cs1 | 6.1
26 | CCS(=O)(=O)N1CCOC(CCCc2ccccc2)C1 (stereo not given) | -9.31
27 | CC(C)(CNc1cccc(Cl)c1)NC(=O)C1CCCN(CC(N)=O)C1 (stereo not given) | -1.46
28 | O=S(=O)(CCCS(=O)(=O)c1ccc2c(c1)OCCCO2)c1ccccc1 | -2.76
29 | O=C(c1ccc2c(c1)CCC2)N1CCn2ncnc2C1 | -5.26
30 | CCc1n[nH]c(C2CN(C(=O)c3cc4c(s3)CCC4)CCO2)n1 (stereo not given) | -4.98
31 | Cc1cccc2c(CCNC(=O)NCC[S+](C)[O-])c[nH]c12 (stereo not given) | 9.62
32 | CC(C)(C)CN(CCC#N)C(=O)Cc1ccc(-n2cnnn2)cc1 | 1.18
33 | c1cnc(C2CCCN(Cc3ccsc3)C2)cn1 (stereo not given) | -5.67
34 | CN(CC(=O)Nc1ccccc1C(=O)NC1CC1)Cc1ccccc1Cl | -8.18
35 | O=C(CSc1ccccc1F)NS(=O)(=O)c1ccc2c(c1)OCCO2 | -4.36
36 | Cc1noc([C@@H]2C[C@H]3OCC[C@H]3N(CC3CCCC3)C2)n1 | -77.5
37 | CC(C)C(=O)N1CCCC1c1nc(N(C)C)ncc1-c1ccc(Cl)cc1 (stereo not given) | 20.1
38 | O=C(CCc1ccc2c(c1)CCO2)Nc1nnn[nH]1 | 0.301
39 | O=C(CSc1ccccn1)N1CCC(OCc2cccnc2)CC1 | -3.84
40 | O=c1cnc2ccccc2n1CCCn1cccn1 | -26.4
41 | COc1ccc([C@@H]2CN(C(=O)CCCc3cn[nH]c3)C[C@H]2N(C)C)cc1 | -2.31
42 | CSc1cccc(CN(C)C(=O)c2cccc(C3CCCNC3)c2)c1 (stereo not given) | -1.08
43 | CC(C)(C)CNC[C@H]1Cn2c(-c3ccccc3)cnc2CO1 | -9.14
44 | CC(=O)Nc1nc(CN2CCOC(Cn3cc(C)cn3)C2)cs1 (stereo not given) | 11.3

Row | SMILES | cytotoxicity at 10 µM [%]
45 | Cc1ccc(C)c2c(C)c(C(=O)NCCCn3cnnc3)[nH]c12 | 6.28
46 | Cc1nn(C)c(C)c1-c1ccnc(N(C)Cc2nc(C(C)C)no2)n1 | 20.6
47 | O=C(Cc1ccsc1)N1CCC(c2noc(-c3ccncc3)n2)CC1 | -22.1
48 | O=C1[C@@H]2CN(Cc3cc4ccccc4o3)C[C@]2(C(=O)O)CN1CC1CC1 | -5.22
49 | O=C1CCCN1CCCN1CCCC(Cn2cncn2)C1 (stereo not given) | -1.82
50 | COc1cccc(C(C(=O)O)N2CCSCC2)c1F (stereo not given) | -12.9
51 | Cc1cc(C(=O)NCC2COCc3c(C)nnn3C2)no1 (stereo not given) | -7.32
52 | COCC(=O)N1CCn2c(CN3CCN(C)CC3)cnc2C1 | -70
53 | CSc1ccc2cc(CN(C)CCCN(C)C)c(=O)[nH]c2c1 | -2.72
54 | CC(NS(C)(=O)=O)C(=O)N(C)Cc1csc(-c2cccs2)n1 (stereo not given) | -0.525
55 | Cc1cc(CN(C)C(=O)C(c2cccnc2)N2CCOCC2)n[nH]1 (stereo not given) | -52.7
56 | CC(C)c1nccn1C1CCCN(C(=O)c2cnc[nH]2)C1 (stereo not given) | -0.808
57 | O=C(NCCNc1ncccn1)c1ccc(OCc2ccccc2)nc1 | 17
58 | CCSCCC(C)N(C)C(=O)c1ccc2nncn2c1 (stereo not given) | -5.4
59 | COC(=O)CNC(=O)C(C(C)C)n1cnc2cc(F)c(F)cc21 (stereo not given) | 2.76
60 | COc1ccccc1Nc1nc2c(C)nn(C)c2c(=O)n1C | 2.56
61 | Cc1ccc(CN2Cc3c(C(=O)N4CCN(C)CC4)nn(C)c3C2)s1 | -6.77
62 | Cc1ncc(CN(C)C2CCCN(Cc3noc(C4CC4)n3)C2)s1 (stereo not given) | -13.5
63 | Cc1nc(C2CCN(C(=O)c3cc(C4CC4)[nH]n3)CC2)no1 | -6.44
64 | c1cc(CCN2CCC(c3n[nH]c(C4CC4)n3)CC2)ccn1 | 3.39
65 | Cc1cc(Cc2ccc(F)cc2)cc(C2CCCNC2)n1 (stereo not given) | -3.14
66 | O=C(c1ccccn1)N1CCC2(CCCN(c3nncs3)C2)C1 (stereo not given) | -111

Row | SMILES | cytotoxicity at 10 µM [%]
67 | COCCNC(=O)Cc1cnc(-n2cccc2)s1 | -3.35
68 | CCC1=N[C@@]2(CC[C@@H]3CN(S(=O)(=O)CC)C[C@@H]32)C(=O)N1CC(C)C | -0.0582
69 | CNc1nc2c(s1)C(c1ccc(F)cc1Cl)CC(=O)N2 (stereo not given) | 4.12
70 | Cc1csc(C2(NCc3nnc(-c4ccco4)o3)CCCC2)n1 | 0.416
71 | N#Cc1c(N2CCCN(C3CCOCC3)CC2)nc2ccccn12 | 14.7
72 | CC(C)NC(=O)C1CCN(c2nc3nc[nH]c(=O)c3s2)CC1 | -3.79
73 | Cc1cc(C(=O)N2CCN(CC(O)Cn3cccn3)CC2)c(C)o1 (stereo not given) | -4.76
74 | CCc1nc(C)c(C2CC(=O)Nc3c2c(C(C)(C)C)nn3C)[nH]1 (stereo not given) | 2.63
75 | O=C1CCCN1c1cccc(CNCc2nc(-c3ccco3)no2)c1 | 0.379
76 | CC(C)Cc1cc(C(=O)N2CCC[C@H]2C(=O)N2CCOCC2)on1 | 6.07
77 | Cn1cc(C(=O)N2CCSc3ccccc32)ccc1=O | -22.9
78 | Cn1cc(C(=O)N2CC[C@@H]3[C@@H]2CCN3Cc2cccnc2)cn1 | 3.06
79 | c1ccc(-c2cc(CN3CCc4cncnc4C3)on2)cc1 | 11.3
80 | Cc1nnsc1CN(C)Cc1ccc(C(=O)Nc2sccc2C#N)cc1 | 4.06
81 | CCc1cnc(CN2CCC(O)(c3cc(OC)cc(OC)c3)CC2)o1 | -0.276
82 | O=C(CNc1ccccc1S(=O)(=O)C(F)F)NCc1ccco1 | -53
83 | O=C(Nc1ccccc1F)N(CCO)CCOCC(F)(F)F | 1.1
84 | COc1cnc(N2CCN(C)CC2)nc1-c1ccnn1C | 0.868
85 | Cc1nn(C)c(C)c1C1CCCN1CC(=O)NCc1ccccn1 (stereo not given) | 0.702
86 | Cc1noc2ncc(C(=O)NCC3CCOC3)cc12 (stereo not given) | -1.47
87 | CN(C)c1nc2c(c(N3CCC(O)CC3)n1)CN(CC(C)(C)C)CC2 | 7.5
88 | CC(CC(=O)N1CCCN(Cc2nccn2C)CC1)n1cccc1 (stereo not given) | -12.5

Row | SMILES | cytotoxicity at 10 µM [%]
89 | O=C(CN1CCOC(Cn2cccn2)C1)NCCc1ccc(F)cc1 (stereo not given) | -15.6
90 | Fc1cccc(N2CCOC3(CCCN(c4cnccn4)C3)C2)c1 (stereo not given) | 5.89
91 | Nc1nnc(C2CC(=O)N(c3ccccc3)C2)s1 (stereo not given) | 4.23
92 | CCN(CC1CCCO1)C(=O)NCCNC(=O)c1ccccc1F (stereo not given) | 5.63
93 | Cc1ccccc1CN1CC[C@H]2C[C@H](C(=O)N(C)C)O[C@H]2C1 | 4.36
94 | COc1ccc(C2CC(=O)Nc3nc(N4CCOCC4)sc32)c(OC)c1 (stereo not given) | 53.8
95 | CCOc1ccc(C2CCCN2C(=O)NCCn2ccnc2)cc1 (stereo not given) | 0.632
96 | O=C(N[C@@H]1CNCCC[C@H]1O)c1ccc(OCc2ccccc2)cc1 | -3.39
97 | O=C(CN1CCOC(Cn2cccn2)C1)NCc1ccccn1 (stereo not given) | -6.73
98 | Cc1cnn(CC(C)NCC(=O)Nc2ccc(Cl)cn2)c1 (stereo not given) | 6.05
99 | Nc1nnnn1NCc1ccccc1C(F)(F)F | 5.56
100 | CC(OCC1CC1)C(=O)Nc1cccc(C(=O)Nc2ccncc2)c1 (stereo not given) | 7.12
101 | CCN(CC(F)(F)F)C(=O)C1CCCN(Cc2ccno2)C1 (stereo not given) | -2.33
102 | COc1ccc(-c2ccoc2)cc1CNC1CCCC1 | -3.45
103 | Cc1ccnn1CCC(=O)N1C[C@@H](O)[C@H](Oc2cccc(F)c2)C1 | -15.8
104 | Cn1ccnc1CN1CCCC2(CCN(CC3CCCO3)CC2)C1 (stereo not given) | -76.7
105 | CCOC(=O)[C@]12CCCN(Cc3nccs3)C[C@H]1CN(S(C)(=O)=O)C2 | -5.79
106 | CCn1nnnc1-c1cccc(NC(=O)CCOC(C)C)c1 | -9.8
107 | COc1ccc(N2CCN(CC[C@H](O)c3ccccc3)CC2=O)cc1 | 2.41
108 | O=C(NC[C@]12COC[C@H]1CN(Cc1nccs1)C2)c1ccccc1 | -11.8
109 | CCn1cc(S(=O)(=O)N2CCCC3(CC=CNC3=O)C2)c(C)n1 (stereo not given) | -7.56
110 | CCOCC(=O)NCCc1nc(C)cc(C(F)(F)F)n1 | -1.21
